Mac1 fbg enh: CD11b/CD18-fibrinogen binding enhancement; P05107+P11215; K562 CD11b/CD18 adhesion to fibrinogen, ATPlite luminescence; activation, % at 10 µM; 0.07% of 93,000 active;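 active = 10 µM primary screen giving 50% or more activity, confirmed by 40% or more on retest at that dose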
RORA act: RORA (human) activation; P35398; CHO-K1 Gal4-RORA LBD luciferase reporter, luminescence; percent increase over mock-subtracted basal signal; activation, % at 10 µM; 1.5% of 65,000 active; AID 560;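 active = activation above the mean of all tested compounds plus 3 SD, cut at about 49% in these data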;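 note: 0% = DMSO-treated RORA cells and 100% = added signal equal to DMSO minus mock-transfected cells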
Target sequence (P35398 whole entry, looked up, the tested form may be a part): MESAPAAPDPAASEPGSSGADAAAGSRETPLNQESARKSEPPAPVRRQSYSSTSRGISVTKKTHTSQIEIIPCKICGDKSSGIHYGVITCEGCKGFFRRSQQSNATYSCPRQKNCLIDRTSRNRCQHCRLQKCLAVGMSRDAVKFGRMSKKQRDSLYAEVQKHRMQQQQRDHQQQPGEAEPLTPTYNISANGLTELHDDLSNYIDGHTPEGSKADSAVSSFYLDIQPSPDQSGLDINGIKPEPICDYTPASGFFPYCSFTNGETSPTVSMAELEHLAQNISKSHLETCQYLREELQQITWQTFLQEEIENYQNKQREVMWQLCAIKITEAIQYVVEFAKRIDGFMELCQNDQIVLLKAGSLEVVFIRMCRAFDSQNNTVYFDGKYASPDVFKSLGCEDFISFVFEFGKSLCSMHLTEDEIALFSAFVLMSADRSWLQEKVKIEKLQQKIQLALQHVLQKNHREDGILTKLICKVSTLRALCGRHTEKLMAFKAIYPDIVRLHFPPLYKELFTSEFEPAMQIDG
MT1-MMP txn act: activates MT1-MMP transcription; HT1080 MT1-MMP promoter luciferase reporter, luminescence, overnight; stronger effect = higher value; activation factor at 10 µM; 0.16% of 86,000 active; AID 750;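 active = activation factor of at least 2 for MT1-MMP transcription at 10 µM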
Mac1 fbg inh: CD11b/CD18-fibrinogen binding inhibition; K562 CD11b/CD18 adhesion to fibrinogen, ATPlite luminescence; Mn2+ added to activate the integrin; inhibition, % at 10 µM; 0.54% of 93,000 active; AID 1497;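 active = primary inhibition of 50% or more at 10 µM, then 40% or more on retest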
SF1 activator: SF-1 (human) activation; 1.9% of 65,000 active; CHO-K1 Gal4-SF-1 LBD luciferase reporter; % increase over DMSO SF-1-specific signal; Q13285; activation, % at 10 µM;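 active = activation above the mean activation of all tested compounds plus 3 SD, cut at about 50% in these data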
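System: CHO-K1 cells with Gal4–hSF-1 LBD chimera plus Gal4-driven luciferase; quantity: 4,000 CHO-K1 cells per well; compound: one dose, 10 µM compound, 1% DMSO; times: 20 h compound treatment, 37 °C; measured by: SteadyLite luciferase luminescence; read-out: percent activation versus DMSO; benchmarks: DMSO and mock-transfected background; replicates: one test per compound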
TNAP act mid DEA: activators of human TNAP at intermediate phosphate acceptor | purified TNAP, CDP-star luminescence, 100 mM DEA, 30 min; stronger effect = higher value; scale: 0 levamisole-inhibited, 1 vehicle-only enzyme | 64,000 tested, under 10 active | activation factor at 20 µM | P05186 | AID 813;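 active = activation factor of at least 2 at 20 µM, relative to controls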
* hit, by the source's call; x = no result given. Compounds with a hit are over-represented: about 2.1% of the library has one in this group of screens.

SMILES	Mac1 fbg enh	RORA act	MT1-MMP txn act	Mac1 fbg inh	SF1 activator	TNAP act mid DEA
CCc1nc(SCC(=O)N2CCCC2)c2ccccc2n1	-2	-1	1.1	-9	-19	0.9
COC(=O)[C@@]1(Cc2ccc(F)cc2)[C@H]2c3cc(C(=O)N4CCCC4)n(Cc4ccccn4)c3C[C@H]2CN1C(=O)c1ccccc1	x	x	1.2	x	x	x
Cc1ccccc1OCC(=O)N1N=C(C(F)(F)F)CC1(O)C(C)(C)C (centres undefined)	x	x	1.1	x	x	x
Cc1ccc(O)c(-c2cc(-c3cccc(F)c3)n[nH]2)c1	0	x	2.1*	9	x	x
O=C(CCSCc1ccccc1Cl)N1CCN(c2cccc(Cl)c2)CC1	x	x	1.2	x	x	x
Nc1nc(SCC(=O)Nc2ccccc2Sc2ccccc2)n[nH]1	0	x	x	-3	x	x
O=C(Cn1cnc2ccccc2c1=O)c1ccc2c(c1)OCCO2	-2	39	1.1	-16	75*	1
Cc1ccc2nc(NC(=O)C3CCCN(S(=O)(=O)c4cnc[nH]4)C3)sc2c1 (centres undefined)	0	54*	1.4	27	26	0.9
CCN(CC)C(=O)c1ccc2c(c1[N+](=O)[O-])C(=O)c1ccccc1C2=O	39	x	x	-5	x	x
CCC(Sc1nnc2c3ccccc3n(CC)c2n1)C(=O)Nc1sc2c(c1C#N)CCCC2 (centres undefined)	21	x	x	-5	x	x
O=C(NCc1ccco1)C1CCCN(S(=O)(=O)c2ccc(Cl)cc2)C1 (centres undefined)	-9	x	x	8	x	x
Cc1cccc(Cn2c(=O)n(CCCC(=O)NCc3ccco3)c(=O)c3ccccc32)c1	x	55*	1.1	x	34	0.9
CCOC(=O)C(C)Sc1nnc(NC(=O)c2ccc(C)c([N+](=O)[O-])c2)s1 (centres undefined)	-5	x	x	66*	x	x
O=C(Nc1ccccc1)Nc1nccs1	x	x	1.3	x	x	x
Cc1cccc(C)c1NC(=O)C(NC(=O)c1ccccn1)c1ccccc1[N+](=O)[O-] (centres undefined)	-5	x	x	1	x	x
Cc1cccc(-n2ncc3c(NCc4cccnc4)ncnc32)c1	x	73*	1.4	x	56*	0.8
COc1ccc(-c2cc(-c3ccc(OC)c(OC)c3)n[nH]2)c(O)c1	-2	x	2*	38	x	x
O=C(CSCc1ccccc1)N1CCN(Cc2ccc3c(c2)OCO3)CC1	x	-7	1.2	x	15	x
Cc1ccc(N(C(=O)Cc2c[nH]c3ccccc23)C(C(=O)NC2CCCCC2)c2ccco2)cc1 (centres undefined)	2	x	x	-3	x	x
Cc1cc(C(=O)CSc2nnnn2C)c(C)n1-c1cccc(F)c1	-4	16	1.4	-18	53*	0.9
c1ccc(-c2noc(C3CCCCC3)n2)nc1	4	61*	1.1	-14	56*	0.9
Cc1nn(-c2ccccn2)c2c1-c1nc(N3CCOCC3)ncc1CC2	-2	x	1.3	0	x	x
COC(=O)[C@@]1(Cc2ccc(OC)cc2)[C@H]2c3cc(C(=O)N(C)C)n(Cc4nc5ccccc5[nH]4)c3C[C@H]2CN1C(=O)c1ccccc1	x	x	1.1	x	x	x
Cc1ccc(-c2cc(-c3ccccc3C)[nH]n2)c(O)c1	x	x	1.8	x	x	x
O=C(NCCN1CCOCC1)c1cc(-c2ccccc2)on1	6	-1	1.2	-9	37	0.9
SMILES	Mac1 fbg enh	RORA act	MT1-MMP txn act	Mac1 fbg inh	SF1 activator	TNAP act mid DEA
COCCCNC(=O)c1cc2c(=O)n(C)c3ccccc3c2n1C	-3	60*	1	-5	38	0.9
O=C(NCCC1=CCCCC1)c1ccc(CN2CCOCC2)cc1	x	96*	1.6	x	40	0.9
O=C(NCc1ccccc1)c1sc(=S)n2c1[nH]c(=O)c1ccccc12	-7	x	1	103*	x	x
Cc1ccccc1C(=O)N[C@H](C(=O)OCC(=O)c1ccc[nH]1)C(C)C	3	x	x	6	x	x
Cn1c(CNc2ccc(Cl)cc2)nc2ccccc21	1	37	1.6	16	59*	0.9
C#CCN(Cc1ccccc1)C(=O)/C=C/c1ccccc1	x	x	1.2	x	x	x
O=c1/c(=C\c2ccc3c(c2)OCO3)sc2n1CCCN=2	-4	55*	1.1	-9	49	1.1
O=C(CNC(c1ccccc1)c1ccccc1)Nc1ccccc1-c1ccccc1	-5	x	x	17	x	x
Cc1occc1-c1nc(-c2ccncc2)no1	4	-11	1.1	-22	5	0.9
Cc1ccc(-c2nnc(-c3ccc(Br)cc3)o2)o1	-2	25	1.3	-5	75*	0.9
O=C(Nc1cccc(-c2nnc(-c3ccccc3)o2)c1)c1ccc(Br)o1	16	11	1.2	7	67*	0.9
Nc1c(C(=O)NCc2ccco2)nnn1-c1ccccc1	x	9	1.5	x	55*	1
O=C(O)CCCN1C(=O)/C(=C/c2ccc(-c3nc4ccccc4s3)o2)SC1=S	41	x	x	93*	x	x
Cc1ccc(-c2nc(-c3ccccc3)no2)c(Cl)c1	-10	-57	x	104*	-70	0.9
O=C(c1ccccc1Sc1cccc2ccccc12)N1CCOCC1	x	x	1.2	x	x	x
CCOc1ccc(C(=O)Nc2cccc(C)n2)cc1	3	-27	0.4	37	-31	0.9
CCOc1ccc(NC(=O)c2ccccc2OC)cc1	-4	49*	1.6	-4	73*	0.9
Cc1cccc(-n2ncc3c(NC4CCCCC4)ncnc32)c1	x	12	1.5	x	17	0.9
O=C1C2CCCN2c2ccc(S(=O)(=O)N3CCOCC3)cc2N1Cc1cccc(C(F)(F)F)c1 (centres undefined)	142*	x	x	1	x	x
N#CC(=C1CCCC1)c1nc(-c2ccccc2)cs1	x	x	1.5	x	x	x
CCCc1cc(C(=O)Nc2ccccc2SC)no1	2	1	1.5	2	56*	0.8
C=C(C)C1CC=C(C)/C(=N/NC(=O)CNc2ccc(OCC)cc2)C1 (centres undefined)	11	x	x	-7	x	x
CCOC(=O)c1ccc(C(=O)OCC)c(NC(=S)Nc2ccc([N+](=O)[O-])cc2OC)c1	-4	x	x	53	x	x
Cc1cccc(NC(=O)C2=C(O)c3ccccc3N(C)S2(=O)=O)c1	-1	x	x	-1	x	x
CC(C)CC(=O)Nc1ccc2oc(-c3ccncc3)nc2c1	0	35	1.4	-7	55*	0.9
Cc1ccc(N2CC(C(=O)Nc3ccccc3C(=O)NC3CCCCC3)CC2=O)cc1C (centres undefined)	x	x	1.1	x	x	x
COc1cccc(C2=CC(c3ccccc3)n3nnnc3N2)c1 (centres undefined)	x	79*	1.2	x	26	0.8
CC(C)CNC(=S)NC1CC2CCCC(C1)N2Cc1cccs1 (centres undefined)	3	x	x	3	x	x

Source: PubChem (several laboratories)
